Measurements: PubChem BioAssay AID1027 (Sanford-Burnham Center for Chemical Genomics, 2008)
Among all 200,000 compounds or so, fewer than 10 were called active.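 Rule for the calls: active = luciferase activation factor, scaled between plate controls, of at least 2 with compound at 10 µM; inactive = the rest.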 Only a sample is shown.

Target: Luciferin 4-monooxygenase (Photinus pyralis) (UniProt P08659)
Assay: FLuc activators, initial screening, artefact control for FLuc-dependent activation tests, biochemical, ATPlite luminescence (AID 1027)
Details: ATPlite luciferase biochemical, 10 min, at 10 µM, stronger effect = higher value, 0 = ATP-free wells, 1 = DMSO control
Outline: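 System: Luciferase/luciferin detection reagent, cell-free biochemical luciferase assay | Medium: PBS buffer for ATP | Dosing: Test compounds dosed from 2 mM stocks in 100% DMSO | Timing: 10 min at ambient temperature | Signal: Luminescence measurement of luciferase light output | Evaluation: Luciferase activation, seen as luminescence increase over controls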

Chain of Luciferin 4-monooxygenase (Photinus pyralis) (P08659 whole entry, looked up): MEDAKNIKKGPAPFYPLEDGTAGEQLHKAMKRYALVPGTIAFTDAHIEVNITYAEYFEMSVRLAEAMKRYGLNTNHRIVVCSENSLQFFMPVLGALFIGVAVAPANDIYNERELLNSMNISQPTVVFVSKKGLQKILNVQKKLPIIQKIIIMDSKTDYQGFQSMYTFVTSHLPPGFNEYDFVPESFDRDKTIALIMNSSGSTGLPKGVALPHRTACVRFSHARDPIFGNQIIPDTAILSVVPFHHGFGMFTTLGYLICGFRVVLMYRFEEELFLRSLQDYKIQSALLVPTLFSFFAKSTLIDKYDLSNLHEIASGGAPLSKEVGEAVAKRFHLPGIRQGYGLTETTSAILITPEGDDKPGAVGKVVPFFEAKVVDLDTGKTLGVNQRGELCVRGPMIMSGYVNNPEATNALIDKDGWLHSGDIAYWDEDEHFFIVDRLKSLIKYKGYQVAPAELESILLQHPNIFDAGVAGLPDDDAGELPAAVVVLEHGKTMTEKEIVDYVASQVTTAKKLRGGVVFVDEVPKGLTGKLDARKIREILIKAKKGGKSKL

Activation factor, inactive:
COc1cc(OC)nc(N/N=C(\c2ccccc2)c2ccncc2)n1 1
CCn1ccnc1CN(C)Cc1nc(-c2ccc3c(c2)OCO3)no1 1
CCOC(=O)Cc1csc(SCC(=O)NC(C)C23CC4CC(CC(C4)C2)C3)n1 (configuration not stated) 1
COc1ccc(C(=O)NC(=S)Nc2ccccc2N2CCN(S(C)(=O)=O)CC2)cc1OC 1.1
N#C/C(=C(/O)COC(=O)COc1ccc(Cl)cc1)c1nc2ccccc2[nH]1 1
O=C(Nc1ccc([N+](=O)[O-])cc1)C1CC12CCC2 (configuration not stated) 1
COC(=O)c1c(C)oc2ccc(N(C(=O)Oc3ccccc3)S(=O)(=O)c3ccccc3)cc12 1.1
Cc1ccc(Cl)cc1NC(=S)N(CCN(C)C)Cc1cccs1 1.1
Cc1cc(/C=N/NC(N)=O)c(C)n1C1CCCCC1 1
COC(=O)C(C)N=Cc1ccccc1 (configuration not stated) 1.1
CN(c1ccccc1)S(=O)(=O)c1ccc(Cl)c(C(=O)NCCc2c[nH]c3ccccc23)c1 1
COc1cccc(OC)c1C(=O)NC(=S)NCc1ccco1 1
CCn1c(/C=C/Nc2ccccc2)[n+](CC)c2ccc(C(=O)OCC(F)(F)F)cc21 1
CCOc1ccc(NC(=S)N2CCC(N(C)CC3CCCO3)CC2)cc1 (configuration not stated) 1
Cc1nc(CN2CCN(C(=O)CCc3nnc(Cc4c[nH]c5ccccc45)o3)CC2)cs1 1
O=C(NCc1ccc(F)cc1)C(c1ccccc1)N(C(=O)c1csnn1)C1CC1 (configuration not stated) 1.1
Cc1ccc(CC2S/C(=C(/C#N)C(=O)N3CCOCC3)N(c3ccccc3)C2=O)cc1 (configuration not stated) 1.1
C/C=N/NC(=O)CCCC(=O)N/N=C/C 1
C/C(=N/NS(=O)(=O)c1ccccc1)c1ccc(NC(=O)C(F)(F)F)cc1 1
Cc1cc(OC(=O)c2ccccc2Cl)ccc1N1C(=O)CCC1=O 0.3
Cc1ccc(S(=O)(=O)N2CCN(CC(=O)N/N=C/c3ccc(Br)s3)CC2)cc1 1.1
O=C(c1ccc(S(=O)(=O)c2ccccc2)cc1)N1CCCCCC1 1
O=C1N/C(=C/c2cccs2)C(=O)N1Cc1ccc(F)cc1 1
CC1=CC=CN2C1=NC(=O)CC2(C)C(=O)N(CC(=O)NC1CCCC1)c1ccccc1C (configuration not stated) 1.1
Cc1cc(C)n(CCNC(=O)CC2C(=O)NCCN2Cc2ccc(C)o2)n1 (configuration not stated) 1
O=C(NNC(=S)NCCCN1CCOCC1)c1ccncc1 1.1
COc1cc(/C=C/C(=O)N2c3ccccc3Sc3ccc(C(F)(F)F)cc32)cc(OC)c1OC 1
CC(=O)Nc1ccc(NC(=S)NC(=O)c2ccc([N+](=O)[O-])c(C)c2)cc1 0.9
O=C(COC(=O)C1CCN(S(=O)(=O)c2ccc3c(c2)OCCO3)CC1)Nc1ccccc1OC(F)F 1
CCc1ccc(OCC(=O)OCC(=O)c2c(N)n(C)c(=O)n(C)c2=O)cc1 1.1
O=C(c1ccc(-c2ccccc2)cc1)C1CCCN(C(=O)c2cncs2)C1 (configuration not stated) 1.1
O=C(CSC1CC(=O)N(CCc2ccccc2)C1=O)Nc1ccc(Cl)cc1 (configuration not stated) 1
CC(=O)Nc1ccc(Nc2nc3c(S(=O)(=O)c4ccc(C)c(C)c4)nnn3c3ccccc23)cc1 1
COc1cccc(CNC(=O)Cc2csc(Nc3nc(=S)[nH]c4ccccc34)n2)c1 1.1
CCn1c(-c2ccncc2)n[nH]c1=S 1
O=C(COC(=O)c1cccc(Br)c1)Nc1cccc2c1C(=O)c1ccccc1C2=O 1
O=c1[nH]n2c(-c3ccccc3)nc(O)c2c2ccccc12 1
N/C(Cc1ccc([N+](=O)[O-])cc1)=N\OC(=O)C1CCCCC1 1
Cc1c(-c2cccc(Cl)c2)nc2ccccc2c1C(=O)OCC(=O)N(C)C1CCS(=O)(=O)C1 (configuration not stated) 1
COCCCNCCOCCOc1ccc(Cl)cc1Br 1
CC(=O)Nc1ccc(SCC(=O)Nc2ccccc2Oc2ccccc2)cc1 1
Cc1cc(Oc2ccc(Cl)cc2)nc(SCC(=O)c2ccccc2)n1 1
C/C(=N\Nc1ccc([N+](=O)[O-])cc1)c1ccc(-n2nncc2C(C)(C)C)cc1 1
Cc1cccc(C)c1NC(=O)CNC(=O)Cc1ccc(Br)cc1 1.1
Cc1ccc(C(=O)C(=S)N2CCOCC2)cc1 1.1
Cc1ccc(N(CCC(=O)O)S(=O)(=O)c2cccc(C(F)(F)F)c2)cc1 1
Cc1ccc(NN=Nc2nc3c([nH]2)c(=O)n(C)c(=O)n3C)cc1 1
O=C(N/N=C/c1ccc(Cl)cc1)c1nc2ccc([N+](=O)[O-])cc2c(=O)[nH]1 1
CC(=O)Nc1ccc(NC(=O)CSc2nnc(COc3ccccc3C)n2CC2CCCO2)cc1 (configuration not stated) 1
Fc1cc(Br)ccc1NC(=S)Nc1cccnc1 1.1
O=c1cc(CN2CCN(S(=O)(=O)/C=C/c3ccccc3)CC2)c2ccc(O)cc2o1 1
CC1(C)CN(c2ccc(-c3ccnc4ncnn34)cc2)C1=O 1
CN(C)CCOc1ccc(Cl)cc1C(C)(C)C 1.1
CCNC(=S)N1CCN(c2ncccn2)CC1 1
CCc1nnc(NS(=O)(=O)c2ccc(NC(=S)NC(=O)/C=C/c3cccs3)cc2)s1 1
COC(=O)C[n+]1cccc2ccccc21 1
Cc1cccc(N2CCN(C(=O)c3cccc(S(=O)(=O)N4CCc5ccccc5C4)c3)CC2C)c1 (configuration not stated) 1.1
CC(=O)NC(Cc1ccc(F)c(F)c1)C(=O)NC1CCN(C(=O)c2ccc(C)cc2)CC1 (configuration not stated) 1.1
CCCCN(CC)C(=O)c1ccccc1Oc1ccccc1 1
Cc1ccccc1C1CC(c2cccs2)=NN1S(C)(=O)=O (configuration not stated) 1.1
CCn1nc(C)cc1C(=O)N1CCCC(C(=O)c2cccc(OC)c2)C1 (configuration not stated) 0.9
C=C(C)c1cccc(C(C)(C)NC(=O)NCCN(CC)CC)c1 1
